This note sets out measurements from ChEMBL document CHEMBL1135716, “A three-dimensional quantitative structure-activity relationship study of heparin-binding epidermal growth factor shedding inhibitors using comparative molecular field analysis” (J Med Chem, 2002).

Each structure is given as a SMILES string.

A short description of the assay: Heparin-binding epidermal growth factor (HB-EGF) shedding inhibition. The gist of the method: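 Cell-based shedding assay using HT-1080 fibrosarcoma transfectants that express human placental alkaline phosphatase-tagged HB-EGF. Cells were grown 24 h at 2×10^5/well in MEM with 10% FCS, washed, and preincubated 30 min with compound in MEM containing 1% DMSO. They were then stimulated with 60 nM TPA for 60 min. Supernatant was heated 10 min at 65 °C, then given p-nitrophenyl phosphate substrate (pH 9.8) for 2 h, and A405 was read. IC50 was taken from a concentration series.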
As usually defined, the IC50 is the point on the concentration scale where inhibition reaches its midpoint. Higher therefore signals weaker potency. In the case of `CCCCOCCCOc1ccc(S(=O)(=O)N2Cc3nccnc3C[C@@H]2C(=O)NO)cc1`, the IC50 is 260 nM.

Compound `CS(=O)(=O)CCCOc1ccc(S(=O)(=O)N2Cc3nccnc3C[C@@H]2C(=O)NO)cc1` showed an IC50 of 1800 nM.

With `O=C(NO)[C@H]1Cc2nccnc2CN1S(=O)(=O)c1ccc(Oc2ccc(Oc3ccccc3)cc2)cc1`, the IC50 was found to be 6100 nM.

The compound `CSCCCOc1ccc(S(=O)(=O)N2Cc3nccnc3C[C@@H]2C(=O)NO)cc1` came in with an IC50 of 100 nM.

In turn, `COc1ccc(CCS(=O)(=O)N2Cc3nccnc3C[C@@H]2C(=O)NO)cc1` displayed an IC50 of 6700 nM.

For `O=C(NO)[C@H]1Cc2ccccc2CN1S(=O)(=O)c1cccs1`, the concentration for half-maximal inhibition (IC50) came out at 340 nM.

Compound `CCOCCCOc1ccc(S(=O)(=O)N2Cc3cc(O)c(O)cc3C[C@@H]2C(=O)NO)cc1` gave an IC50 of 210 nM.

`Nc1ccc2c(c1)CN(S(=O)(=O)c1ccc(Oc3ccccc3)cc1)[C@@H](C(=O)NO)C2` gave an IC50 of 490 nM.

For `C=Cc1ccc(S(=O)(=O)N2Cc3nccnc3C[C@@H]2C(=O)NO)cc1`, the IC50 stood at 1100 nM.

In turn, `Cc1ccc(S(=O)(=O)N2Cc3nccnc3C[C@@H]2C(=O)NO)cc1` returned an IC50 of 2700 nM.

Take `Cc1ccc(S(=O)(=O)N2Cc3cc(O)c(O)cc3C[C@@H]2C(=O)NO)s1`: the IC50 is 5400 nM.

Consider `O=C(NO)[C@H]1Cc2cc(O)c(O)cc2CN1S(=O)(=O)c1ccc(Oc2cnccn2)cc1`, for which the IC50 was determined as 820 nM.

`O=C(NO)[C@H]1Cc2nccnc2CN1S(=O)(=O)c1ccc(-c2ccccc2)cc1` came in with an IC50 of 1500 nM.

Compound `COc1ccc(S(=O)(=O)N2Cc3ccccc3C[C@@H]2C(=O)NO)cc1` had an IC50 of 280 nM.

Consider `Nc1cccc(S(=O)(=O)N2Cc3ccccc3C[C@@H]2C(=O)NO)c1`, for which the IC50 was determined as 1100 nM.

`Nc1ccc(Oc2ccc(S(=O)(=O)N3Cc4nccnc4C[C@@H]3C(=O)NO)cc2)cc1` came in with an IC50 of 1000 nM.

`O=C(NO)[C@H]1Cc2nccnc2CN1S(=O)(=O)c1ccc(C(F)(F)F)cc1` registered an IC50 of 40000 nM.

The compound `O=C(NO)[C@H]1Cc2nccnc2CN1S(=O)(=O)c1cccs1` yielded an IC50 of 960 nM.

For `CN(C)CCCOc1ccc(S(=O)(=O)N2Cc3nccnc3C[C@@H]2C(=O)NO)cc1`, the IC50 came to 18000 nM.

`O=C(NO)[C@H]1Cc2cc(O)c(O)cc2CN1S(=O)(=O)c1ccc(-c2ccccc2)cc1` came in with a half-maximal inhibitory concentration (IC50) of 1290 nM.

As for `Cc1ccccc1S(=O)(=O)N1Cc2nccnc2C[C@@H]1C(=O)NO`, the IC50 was 12000 nM.

Compound `CCOC(=O)COc1ccc(S(=O)(=O)N2Cc3nccnc3C[C@@H]2C(=O)NO)cc1` registered an IC50 of 1000 nM.

As to `O=C(NO)[C@H]1Cc2nccnc2CN1S(=O)(=O)c1ccc(OCCCc2ccccc2)cc1`, the IC50 stood at 630 nM.

For `COc1ccc(S(=O)(=O)N2Cc3cc(N)ccc3C[C@@H]2C(=O)NO)cc1`, the IC50 came out at 190 nM.

Consider `CC(C)COCCCOc1ccc(S(=O)(=O)N2Cc3nccnc3C[C@@H]2C(=O)NO)cc1`, for which the IC50 was 560 nM.

For `Cc1ccc(S(=O)(=O)N2Cc3ccccc3C[C@@H]2C(=O)NO)cc1`, the IC50 came out at 830 nM.

`CCCCOc1ccc(S(=O)(=O)N2Cc3ccccc3C[C@@H]2C(=O)NO)cc1` displayed an IC50 of 420 nM.

The compound `COCCc1ccc(S(=O)(=O)N2Cc3nccnc3C[C@@H]2C(=O)NO)s1` returned an IC50 of 3000 nM.

In the case of `CC(C)c1ccc(S(=O)(=O)N2Cc3ccccc3C[C@@H]2C(=O)NO)cc1`, the IC50 came to 5500 nM.

With `COc1ccc(S(=O)(=O)N2Cc3cc(NC(=O)[C@H](N)Cc4ccccc4)ccc3C[C@@H]2C(=O)NO)cc1`, the IC50 is 570 nM.

Turning to `NS(=O)(=O)c1ccc(-c2ccc(S(=O)(=O)N3Cc4ccccc4C[C@@H]3C(=O)NO)cc2)cc1`, the IC50 came out at 20000 nM.

`CCCOc1ccc(S(=O)(=O)N2Cc3nccnc3C[C@@H]2C(=O)NO)cc1`: the IC50 worked out at 1000 nM.

As to `O=C(NO)[C@H]1Cc2nccnc2CN1S(=O)(=O)c1ccc([N+](=O)[O-])cc1`, the IC50 is 70000 nM.

Turning to `O=C(O)c1ccc(S(=O)(=O)N2Cc3nccnc3C[C@@H]2C(=O)NO)cc1`, the IC50 came to 70000 nM.

On to `Nc1ccc2c(c1)CN(S(=O)(=O)c1ccc(Oc3ncccn3)cc1)[C@@H](C(=O)NO)C2`, for which the IC50 was 4500 nM.

Compound `O=C(NO)[C@H]1Cc2ccccc2CN1S(=O)(=O)c1ccccc1` displayed an IC50 of 42 nM.

As to `O=C(NO)[C@H]1Cc2nccnc2CN1S(=O)(=O)c1ccc(OCCO)cc1`, the IC50 worked out at 1500 nM.

On to `O=C(NO)[C@H]1Cc2cc(O)c(O)cc2CN1S(=O)(=O)c1cccs1`, for which the IC50 stood at 160 nM.

For the compound `O=C(NO)[C@H]1Cc2cc(O)c(O)cc2CN1S(=O)(=O)c1ccc(OCCCc2ccccc2)cc1`, the IC50 amounted to 990 nM.

In the case of `O=C(NO)[C@H]1Cc2nccnc2CN1S(=O)(=O)c1ccc(OCCCBr)cc1`, the IC50 is 600 nM.

For the compound `O=C(NO)[C@H]1Cc2nccnc2CN1S(=O)(=O)c1ccc(Oc2cnccn2)cc1`, the IC50 stood at 110 nM.

`O=C(NO)[C@H]1Cc2nccnc2CN1S(=O)(=O)c1ccc(Oc2ccncc2)cc1` showed an IC50 of 340 nM.

Compound `CCCCCC(=O)Nc1ccc(S(=O)(=O)N2Cc3nccnc3C[C@@H]2C(=O)NO)cc1` yielded an IC50 of 7700 nM.

As to `COc1ccc(S(=O)(=O)N2Cc3nccnc3C[C@@H]2C(=O)NO)cc1`, the IC50 came to 350 nM.

On to `CCCCCCS(=O)(=O)N1Cc2nccnc2C[C@@H]1C(=O)NO`, for which the IC50 came out at 4400 nM.

With `COc1ccc(S(=O)(=O)N2Cc3cc(NC(=O)CN)ccc3C[C@@H]2C(=O)NO)cc1`, the IC50 came to 280 nM.

Turning to `CCOC(=O)CCCOc1ccc(S(=O)(=O)N2Cc3nccnc3C[C@@H]2C(=O)NO)cc1`, the IC50 was found to be 1100 nM.

`C#Cc1ccc(S(=O)(=O)N2Cc3nccnc3C[C@@H]2C(=O)NO)cc1` showed an IC50 of 130 nM.

In turn, `Nc1ccc(S(=O)(=O)N2Cc3nccnc3C[C@@H]2C(=O)NO)cc1` returned an IC50 of 1800 nM.

With `CCCOc1ccc(S(=O)(=O)N2Cc3cc(O)c(O)cc3C[C@@H]2C(=O)NO)cc1`, the IC50 stood at 630 nM.

On to `COc1ccc(S(=O)(=O)N2Cc3cc(O)c(O)cc3C[C@@H]2C(=O)NO)cc1`, for which the IC50 stood at 730 nM.

Turning to `COCCCOc1ccc(S(=O)(=O)N2Cc3cc(N)ccc3C[C@@H]2C(=O)NO)cc1`, the IC50 was 39 nM.

Compound `COc1ccc(S(=O)(=O)N2Cc3cc(N(CC(=O)O)CC(=O)O)ccc3C[C@@H]2C(=O)NO)cc1` gave an IC50 of 360 nM.

Compound `O=C(NO)[C@H]1Cc2nccnc2CN1S(=O)(=O)c1cccnc1` gave an IC50 of 6900 nM.
